Holding throughout (type): functional, organism-based
The test system of assay [1] is Human immunodeficiency virus 1. In words: Potency evaluated against NNRTI-Resistant HIV-1 strain Leu100Ile. The method in brief: (§1)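 Test compound dilutions in microtiter wells; HIV added at 200-250 CCID50/well and MT4 cells at 3 × 10^4 cells/well (final). Incubated 5 days at 37 °C, 5% CO2. Cytopathic effect of replicating virus read by MTT tetrazolium colorimetry. EC50 is the dose achieving 50% infection.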

Assay [2] deals with Human immunodeficiency virus 1. In words: Potency evaluated against NNRTI-Resistant HIV-1 strain Gly190Ala. The method, boiled down:
as §1

Assay [3] concerns Human immunodeficiency virus 1. In words: Potency evaluated against NNRTI-Resistant HIV-1 strain Lys103Asn. The method, boiled down: as §1
Assay [4] has as its system Human immunodeficiency virus 1. The assay is described as follows: Potency evaluated against NNRTI-Resistant HIV-1 strain Tyr188Leu. The method in brief:
as §1

The test system of assay [5] is Human immunodeficiency virus 1. The assay is described as follows: Potency evaluated against NNRTI-Resistant HIV-1 strain Tyr181Cys. The method in brief: as §1
In assay [6] the test system is Human immunodeficiency virus 1. In words: Potency evaluated against wild type HIV-1 strain IIIB. The method, boiled down: as §1
The test system of assay [7] is Human immunodeficiency virus 1. In words: Potency evaluated against NNRTI-Resistant HIV-1 strain Val106Ala. The method, boiled down:
as §1

Molecules are shown by their SMILES.

In ChEMBL document CHEMBL1148309, “Roles of conformational and positional adaptability in structure-based design of TMC125-R165335 (etravirine) and related non-nucleoside reverse transcriptase inhibitors that are highly potent and effective against wild-type and drug-resistant HIV-1 variants” (J Med Chem, 2004) one finds EC50 data, which are given here for 10 molecules.

As for `CC(C)Nc1cccnc1N1CCN(C(=O)c2cc3cc(NS(C)(=O)=O)ccc3[nH]2)CC1` [DELAVIRDINE], the EC50 turned out to be 3470 nM in assay [1]; 38 nM in assay [2]; 1700 nM in assay [3]; 178 nM in assay [4]; 1340 nM in assay [5]; 16 nM in assay [6]. This molecule also displayed an EC50 in assay [7] of 2240 nM.

With `N#Cc1ccc(Nc2nc(N)nc(Oc3c(Cl)cccc3Cl)n2)cc1`, the EC50 turned out to be 320 nM in assay [1]; 79 nM in assay [3]; 320 nM in assay [4]; 250 nM in assay [5]; 3 nM in assay [6]; 100 nM in assay [7].

Regarding `Cc1cc(C#N)cc(C)c1Oc1nc(Nc2ccc(C#N)cc2)nc(N)c1Br` [ETRAVIRINE], the EC50 in assay [1] came to 3 nM; in assay [2], […]; in assay [3], […]; in assay [4], 3 nM; in assay [5] it was 6 nM; in assay [6] it was 20 nM. In addition, it took 2 nM to reach a half-maximal effect in assay [7] (EC50).

Take `N#Cc1ccc(Nc2nc(N)nc(Cc3c(Cl)ccc4[nH]ccc34)n2)cc1`: the EC50 in assay [1] worked out at 1000 nM; in assay [2] it was 3 nM; in assay [3], 63 nM; in assay [4], 1000 nM; in assay [5], 250 nM; in assay [6], 3 nM. This molecule yielded an EC50 in assay [7] of 63 nM.

Regarding `Cc1cc(C#N)cc(C)c1Oc1nc(Nc2ccc(C#N)cc2)nc(CO)c1Br`, the EC50 was determined as 2 nM in assay [1]; 1 nM in assay [2]; 4 nM in assay [3]; 6 nM in assay [4]; 6 nM in assay [5]; 4 nM in assay [6]. In assay [7], this molecule registered an EC50 of 2 nM.

Turning to `Cc1cc(C)c(Nc2ccnc(Nc3ccc(C#N)cc3)n2)c(C)c1` [DAPIVIRINE], the EC50 in assay [1] is 16 nM; in assay [2], 1 nM; in assay [3], 4 nM; in assay [4], 40 nM; in assay [5] it was 8 nM; in assay [6] it was 1 nM. This molecule also showed an EC50 in assay [7] of 3 nM.

As for `Cc1ccnc2c1NC(=O)c1cccnc1N2C1CC1` [NEVIRAPINE], the EC50 in assay [1] was 638 nM; in assay [2] it was 3460 nM; in assay [3], 2470 nM; in assay [4] it was more than 100000 nM; in assay [5], 5350 nM; in assay [6], 85 nM. The EC50 in assay [7] is 2410 nM.

As for `N#Cc1ccc(NC(=S)NC(=N)Cc2c(Cl)cccc2Cl)cc1`, the EC50 in assay [1] came out at 513 nM; in assay [2], 2 nM; in assay [3], 589 nM; in assay [4] it was 318 nM; in assay [5] it was 511 nM; in assay [6], 3 nM. Further, a half-maximal response in assay [7] (EC50) required 382 nM.

`CC(=O)c1ccc(C)cc1N[C@@H](C(N)=O)c1c(Br)cccc1Br` [(R)-LOVIRIDE]: the EC50 was 50 nM in assay [1]; 2510 nM in assay [2]; 1260 nM in assay [3]; 50100 nM in assay [4]; 15800 nM in assay [5]; 5 nM in assay [6]. For the same molecule, the EC50 in assay [7] turned out to be 1000 nM.

As for `N#Cc1ccc(Nc2nc(N)nc(Cc3c(Cl)cccc3Cl)n2)cc1`, the EC50 turned out to be 293 nM in assay [1]; 1 nM in assay [2]; 41 nM in assay [3]; 431 nM in assay [4]; 277 nM in assay [5]; 2 nM in assay [6]. Further, in assay [7], a half-maximal effect (EC50) was put at 26 nM.
